Laboratory results as given in ChEMBL document CHEMBL1124069, “Synthesis and pharmacological characterization of a series of leukotriene analogues with antagonist and agonist activities” (1988).

Tests used:
[1] = test system: Cysteinyl leukotriene receptor (Cavia porcellus); assay: Ability to inhibit the contraction induced by 8 nM LTE4 on isolated guinea pig tracheal strips at 10 uM dose; % antagonism / % basal tension; details: Trachea
Cavia porcellus [2] = organism: Cavia porcellus; assay: Ability to inhibit the contraction induced by 8 nM LTE4 on isolated guinea pig tracheal strips at 5 uM dose; % antagonism / % basal tension; assay type: functional, Trachea
Method in brief: (§1)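 Guinea pig tracheal spirals were held at 2 g resting tension and stabilized for 60 min, with bath changes every 15 min. Tissues received two 10-min challenges with 8 nM LTE4, each followed by a 60-min wash. Test compound was then added for 10 min, noting any resting-tension change, before a third LTE4 challenge. % inhibition = (2nd−3rd)/2nd×100, corrected for paired vehicle tissue. Significance was tested by paired t test (p<0.05).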

Cavia porcellus [3] = organism: Cavia porcellus; assay: Ability to inhibit the contraction induced by 8 nM LTE4 on isolated guinea pig tracheal strips at 4 uM dose; % antagonism / % basal tension; assay type: functional, Trachea
Cavia porcellus [4] = organism: Cavia porcellus; assay: Ability to inhibit the contraction induced by 8 nM LTE4 on isolated guinea pig tracheal strips at 10 uM dose; % antagonism / % basal tension, Agonist activity was too great to determine if there was any partial antagonism/100; assay type: functional; details: Trachea, filed as agonist
Method in brief: as §1

Cavia porcellus [5] = organism: Cavia porcellus; assay: Ability to inhibit the contraction induced by 8 nM LTE4 on isolated guinea pig tracheal strips at 1 uM dose; % antagonism / % basal tension; assay type: functional, Trachea
Method in brief: as §1

Cavia porcellus [6] = organism: Cavia porcellus; assay: Ability to inhibit the contraction induced by 8 nM LTE4 on isolated guinea pig tracheal strips at 50 uM dose; % antagonism / % basal tension, compound was checked against BaCl2 as agonist at specified concentration/14; assay type: functional, Trachea
Method in brief: as §1

Cavia porcellus [7] = organism: Cavia porcellus; assay: Ability to inhibit the contraction induced by 8 nM LTE4 on isolated guinea pig tracheal strips at 3.3 uM dose; % antagonism / % basal tension

| Ratio [1] | SMILES | also measured |
| --- | --- | --- |
| 14 | CCCCCCCc1ccc(C/C=C\[C@@H](Sc2cccc(N)c2)[C@@H](O)CCCC(=O)O)cc1 | – |
| 68 | CCCCCCCc1ccc(C/C=C\[C@@H](SCc2ccc(N)c(C(=O)O)c2)[C@@H](O)CCCC(=O)O)cc1 | – |
| 24 | CCCCCCOc1ccccc1C/C=C\[C@@H](SCc1ccc(C(=O)O)cc1OC)[C@@H](O)CCCC(=O)O | – |
| 2 | CCCCCCCc1ccc(C/C=C\[C@@H](Sc2ccc(Cl)c(Cl)c2)[C@@H](O)CCCC(=O)O)cc1 | – |
| 52 | CCCCCCCc1cccc(C/C=C\[C@@H](SCc2ccc(C(=O)O)cc2OC)[C@@H](O)CCCC(=O)O)c1 | Ratio (Cavia porcellus [2]): 45 |
| 74 | CCCCCCCc1ccc(C/C=C\[C@@H](SCc2ccc(C(=O)O)cc2OC)[C@@H](O)CCCC(=O)O)cc1 | Ratio (Cavia porcellus [2]): 31 |
| 34 | CCCCCCCc1ccc(C/C=C\[C@@H](SCc2cccc(/C=C/C(=O)O)c2)[C@@H](O)CCCC(=O)O)cc1 | – |
| 38 | CCCCCCCc1ccc(C/C=C\[C@@H](SCc2ccc(/C=C/C(=O)O)cc2)[C@@H](O)CCCC(=O)O)cc1 | – |
| 24 | CCCCCCCc1ccc(C/C=C\[C@@H](SCc2ccc(C(=O)O)cc2[N+](=O)[O-])[C@@H](O)CCCC(=O)O)cc1 | – |
| – | CCCc1c(OCC(O)COc2ccc3c(=O)cc(C(=O)O)oc3c2CCC)ccc(C(C)=O)c1O (stereo not drawn) [FPL-55712] | Ratio (Cavia porcellus [3]): 62 |
| 43 | CCCCCc1ccc(C/C=C\[C@@H](SCc2ccc(C(=O)O)cc2OC)[C@@H](O)CCCC(=O)O)cc1 | – |
| 39 | CCCCCCCc1ccc(C/C=C\[C@@H](SCc2ccccc2C(=O)O)[C@@H](O)CCCC(=O)O)cc1 | – |
| – | CCCCCCOc1ccc(C/C=C\[C@@H](SCc2ccc(C(=O)O)cc2OC)[C@@H](O)CCCC(=O)O)cc1 | Ratio (Cavia porcellus [4]): Agonist activity was too great to determine if there was any partial antagonism |
| 66 | CCCCCCCc1ccc(C/C=C\[C@@H](SCc2ccc(C(=O)O)cc2N)[C@@H](O)CCCC(=O)O)cc1 | – |
| 37 | CCCCCCCc1ccc(C/C=C\[C@@H](SCc2ccc(C(=O)O)cc2)[C@@H](O)CCCC(=O)O)cc1 | – |
| – | CCCCCCCc1ccc(C/C=C\[C@@H](SCc2cccc(C(=O)O)c2)[C@@H](O)CCCC(=O)O)cc1 | Ratio (Cavia porcellus [5]): 16 |
| 39 | CCCCC/C=C/c1ccc(C/C=C\[C@@H](SCc2ccc(C(=O)O)cc2OC)[C@@H](O)CCCC(=O)O)cc1 | – |
| 63 | CCCCCCCc1ccc(C/C=C\[C@@H](SCc2ccc(C(=O)O)cc2F)[C@@H](O)CCCC(=O)O)cc1 | – |
| 39 | CCCCCCCc1ccc(C/C=C\[C@@H](SCc2cc(C(=O)O)ccc2N)[C@@H](O)CCCC(=O)O)cc1 | – |
| 4 | CCCCCCCc1ccc(C/C=C\[C@@H](Sc2ccc(NC(C)=O)cc2)[C@@H](O)CCCC(=O)O)cc1 | – |
| 57 | CCCCC/C=C/c1cccc(C/C=C\[C@@H](SCc2ccc(C(=O)O)cc2OC)[C@@H](O)CCCC(=O)O)c1 | Ratio (Cavia porcellus [5]): 7 |
| 86 | CCCCCCOc1cccc(C/C=C\[C@@H](SCc2ccc(C(=O)O)cc2OC)[C@@H](O)CCCC(=O)O)c1 | Ratio (Cavia porcellus [6]): 14; Ratio (Cavia porcellus [7]): 32 |
| 51 | CCCCCCCc1ccc(C/C=C\[C@@H](SCc2ccc(C(=O)O)c(N)c2)[C@@H](O)CCCC(=O)O)cc1 | – |
